The text below walks through data of ChEMBL document CHEMBL1126020, “Potent non-6-fluoro-substituted quinolone antibacterials: synthesis and biological activity” (1992).

Converted amounts (≈) assume the structure as drawn.

Assay type in all cases: functional
Experiment [1] concerns Staphylococcus aureus. Briefly: In vitro antimicrobial activity against strain Staphylococcus aureus 9537. The method in brief: (§1)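 MICs by serial 2-fold broth dilution in nutrient broth. Inoculum adjusted to 10^6 CFU/mL, with compounds tested from 0.0005 to 250 μg/mL. Plates incubated 18 h at 37 °C. MIC taken as the lowest concentration preventing visible bacterial growth.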

The test system of experiment [2] is Klebsiella pneumoniae. Briefly: In vitro antimicrobial activity against strain Klebsiella pneumoniae 9664. The procedure, abridged:
as §1

In experiment [3] the test system is Enterococcus faecalis. In words: In vitro antimicrobial activity against strain Enterococcus faecalis 9809. The procedure, abridged: as §1
Experiment [4] has as its system Enterobacter cloacae. Briefly: In vitro antimicrobial activity against strain Enterobacter cloacae 9656.
In experiment [5] the test system is Morganella morganii. Briefly: In vitro antimicrobial activity against strain Morganella morganii 15153. The procedure, abridged:
as §1

The subject of experiment [6] is Proteus mirabilis. In words: In vitro antimicrobial activity against strain Proteus mirabilis 9900. The method in brief: as §1
The subject of experiment [7] is Pseudomonas aeruginosa. In words: In vitro antimicrobial activity against strain Pseudomonas aeruginosa 9843. The method in brief:
as §1

Experiment [8] has as its system Escherichia coli. In words: In vitro antimicrobial activity against strain Escherichia coli 15119. The method in brief: as §1
Experiment [9] has as its system Streptococcus pneumoniae. Briefly: In vitro antimicrobial activity against strain Streptococcus pneumoniae 9585. The procedure, abridged:
as §1

Regarding `NC1CCN(c2cc3c(cc2F)c(=O)c(C(=O)O)cn3C2CC2)C1` (stereo not given), the minimal inhibitory concentration (MIC) amounted to 0.03 µg/mL (≈ 0.0905 µM) in experiment [1]; 0.03 µg/mL (≈ 0.0905 µM) in experiment [2]; 0.25 µg/mL (≈ 0.754 µM) in experiment [3]; 0.004 µg/mL (≈ 0.0121 µM) in experiment [4]; 0.016 µg/mL (≈ 0.0483 µM) in [5]; 0.03 µg/mL (≈ 0.0905 µM) in experiment [6]. Besides, the MIC in experiment [7] was determined as 0.25 µg/mL (≈ 0.754 µM); in experiment [8] it was 0.004 µg/mL (≈ 0.0121 µM); in [9] it was 0.13 µg/mL (≈ 0.392 µM).

Consider `NC1CCN(c2c(F)cc3c(=O)c(C(=O)O)cn(C4CC4)c3c2F)C1` (stereo not given), for which the MIC in [1] was determined as 0.008 µg/mL (≈ 0.0229 µM); in experiment [2] it was 0.03 µg/mL (≈ 0.0859 µM); in experiment [3], 2 µg/mL (≈ 5.73 µM); in [4], 0.016 µg/mL (≈ 0.0458 µM); in [5], 0.016 µg/mL (≈ 0.0458 µM); in experiment [6] it was 0.016 µg/mL (≈ 0.0458 µM). Further, the MIC in [7] worked out at 0.13 µg/mL (≈ 0.372 µM); in experiment [8], 0.008 µg/mL (≈ 0.0229 µM); in [9], 0.03 µg/mL (≈ 0.0859 µM).

As to `NC1CCN(c2cc(F)c3c(=O)c(C(=O)O)cn(C4CC4)c3c2F)C1` (stereo not given), the minimal inhibitory concentration (MIC) in experiment [1] was found to be 0.13 µg/mL (≈ 0.372 µM); in experiment [2] it was 0.13 µg/mL (≈ 0.372 µM); in experiment [3] it was 4 µg/mL (≈ 11.5 µM); in experiment [4], 0.06 µg/mL (≈ 0.172 µM); in experiment [5] it was 0.06 µg/mL (≈ 0.172 µM); in experiment [6], 0.13 µg/mL (≈ 0.372 µM). The MIC in [7] is 2 µg/mL (≈ 5.73 µM); in experiment [8], 0.06 µg/mL (≈ 0.172 µM); in [9], 4 µg/mL (≈ 11.5 µM).

Turning to `NC1CCN(c2ccc3c(=O)c(C(=O)O)cn(C4CC4)c3c2)C1` (stereo not given), the minimal inhibitory concentration (MIC) is 0.25 µg/mL (≈ 0.798 µM) in experiment [1]; 0.06 µg/mL (≈ 0.191 µM) in experiment [2]; 4 µg/mL (≈ 12.8 µM) in experiment [3]; 0.13 µg/mL (≈ 0.415 µM) in experiment [4]; 0.13 µg/mL (≈ 0.415 µM) in experiment [5]; 0.13 µg/mL (≈ 0.415 µM) in [6]. Besides, the MIC in [7] stood at 0.5 µg/mL (≈ 1.6 µM); in [8], 0.008 µg/mL (≈ 0.0255 µM); in [9] it was 2 µg/mL (≈ 6.38 µM).

With `NC1CCN(c2cc(F)c3c(=O)c(C(=O)O)cn(C4CC4)c3c2)C1` (stereo not given), the MIC stood at 1 µg/mL (≈ 3.02 µM) in experiment [1]; 0.5 µg/mL (≈ 1.51 µM) in experiment [2]; 16 µg/mL (≈ 48.3 µM) in experiment [3]; 0.13 µg/mL (≈ 0.392 µM) in [4]; 0.25 µg/mL (≈ 0.754 µM) in experiment [5]; 0.5 µg/mL (≈ 1.51 µM) in experiment [6]. Besides, the minimal inhibitory concentration (MIC) in [7] was determined as 4 µg/mL (≈ 12.1 µM); in experiment [8] it was 0.13 µg/mL (≈ 0.392 µM); in experiment [9], 4 µg/mL (≈ 12.1 µM).

Consider `NC1CCN(c2ccc3c(=O)c(C(=O)O)cn(C4CC4)c3c2F)C1` (stereo not given), for which the MIC in [1] came out at 0.03 µg/mL (≈ 0.0905 µM); in [2], 0.016 µg/mL (≈ 0.0483 µM); in [3], 0.25 µg/mL (≈ 0.754 µM); in experiment [4] it was 0.03 µg/mL (≈ 0.0905 µM); in [5], 0.016 µg/mL (≈ 0.0483 µM); in experiment [6], 0.03 µg/mL (≈ 0.0905 µM). The MIC was 0.25 µg/mL (≈ 0.754 µM) in experiment [7], 0.008 µg/mL (≈ 0.0241 µM) in experiment [8] and 0.5 µg/mL (≈ 1.51 µM) in [9].

`O=C(O)c1cn(C2CC2)c2cc(N3CCNCC3)c(F)cc2c1=O` [CIPROFLOXACIN]: the MIC in experiment [1] turned out to be 0.06 µg/mL (≈ 0.181 µM); in [2], 0.06 µg/mL (≈ 0.181 µM); in experiment [3] it was 0.5 µg/mL (≈ 1.51 µM); in experiment [5], 0.08 µg/mL (≈ 0.241 µM); in experiment [6], 0.008 µg/mL (≈ 0.0241 µM); in experiment [9] it was 0.25 µg/mL (≈ 0.754 µM).
